A selection: hits, their analogues and other compounds. The true share with any hit is near 2.9%.
UBC13 inh: human UBC13 polyubiquitination inhibition. 0.47% of 330,000 active. P61088. AID 485273. UBC13 polyubiquitin chain formation, TR-FRET. inhibition, % at 20 µM; in the data active = inhibition above about 45%, passing the limit was not always enough
Target sequence (P61088 whole entry, looked up): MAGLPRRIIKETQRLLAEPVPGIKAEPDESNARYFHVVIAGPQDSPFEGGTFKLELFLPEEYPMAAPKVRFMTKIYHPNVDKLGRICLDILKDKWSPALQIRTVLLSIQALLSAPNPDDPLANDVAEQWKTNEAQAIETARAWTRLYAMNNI
MEKK2 WT-MEK5: raises or lowers MEK5 binding to wildtype human MEKK2 PB1 domain. bead flow cytometry, Alexa488-MEK5 binding to MEKK2 WT; actives lie on both sides. Q9Y2U5. AID 1531. 1.1% of 290,000 active. binding response (% of control), % at 10 µM; in the data active = binding response below about 67% or above about 130%
Apaf1 inhib: inhibitors of human Apaf-1 apoptosome. AID 489030. reconstituted apoptosome caspase-3 activity, DEVD-Rh110 fluorescence. 0.71% of 330,000 active. O14727. inhibition, % at 20 µM; active = inhibition of at least 40% at 20 µM
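System: reconstituted apoptosome with Apaf-1, cytochrome c, caspase-9, procaspase-3, dATP; Signal: Rh110 fluorescence intensity; Schedule: 30 min compound preincubation, 50 min activation, room temperature; Reagent: cytochrome c trigger plus (Z-DEVD)2-Rh110 caspase-3 substrate.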
MEKK2mut PB1 HTS: signal of MEK5 binding to mutant human MEKK2 PB1 domain. bead flow cytometry, Alexa488-MEK5 binding to MEKK2 mutant. percent response, % at 10 µM. 0.35% of 290,000 active; in the data active = percent response above about 24%, passing the limit was not always enough
MEKK3 PB1 HTS: raises or lowers MEK5 binding to the human MEKK3 PB1 domain. Q99759. bead-based flow cytometry, Alexa488-MEK5 binding to MEKK3; actives lie on both sides; 0 = blocked by unlabeled MEK5, 100 = vehicle. binding response (% of control), % at 10 µM. 1.4% of 290,000 active. AID 1529;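 active = binding response more than 3 SD above or below the average of its plate-row segment, actives on both sides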;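 also: Alexa488 bead fluorescence after subtracting the streptavidin-only scavenger bead signal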
MEKK2wt confirm: raises or lowers MEK5 binding to wildtype human MEKK2, retest. shares compounds with MEKK3 PB1 HTS. bead flow cytometry, Alexa488-MEK5 binding to MEKK2 WT; actives lie on both sides. binding response (% of control), % at 10 µM. 2.4% of 5,900 active. AID 1892; in the data active = binding response below about 16% or above about 210%; inactive = in between
MEKK2mut confirm: signal of MEK5 binding to mutant human MEKK2, retest. shares compounds with MEKK3 PB1 HTS. bead flow cytometry, Alexa488-MEK5 binding to MEKK2 mutant. percent response, % at 10 µM. 2% of 5,900 active. AID 1893; in the data active = percent response mostly above about 71%, no sharp cut-off; inactive = mostly below about 38%;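 also: higher means compound restores mutant binding toward wildtype level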
MEKK3 confirm: MEKK3-MEK5 PB1 inhibition, single concentration confirmation. shares compounds with MEKK3 PB1 HTS. bead flow cytometry, Alexa488-MEK5 binding to MEKK3; hits give low values. binding response (% of control), % at 10 µM. 1.8% of 5,900 active. AID 1894;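 active = binding response below 72% of control, or above a set upper limit, though filed actives all read lower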;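 also: lower values mean stronger disruption of MEK5 binding to MEKK3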
Each line names hits and unclear results; the compound was inactive in the other large screens (follow-up assays come after a bar, where shown); [ ] = dose if it differs, or a comment.

CCC(C)NC(=O)c1cc2cc3ccc(OC)cc3nc2s1 (stereo not given)	MEKK3 PB1 HTS 126.0 | MEKK2wt confirm inactive | MEKK2mut confirm inactive | MEKK3 confirm inactive
CCOc1ccc(S(=O)(=O)c2cn(C)c3cc(OC)c(OC)cc3c2=O)cc1	none
O=C(NC1(C(F)(F)F)NC(=O)N(c2ccc(F)cc2)C1=O)c1cccs1 (stereo not given)	MEKK3 PB1 HTS 158 | MEKK2wt confirm inactive | MEKK2mut confirm inactive | MEKK3 confirm inactive
CCN1CCN(c2cc(C)c3cc(NC(=O)c4cc(OC)cc(OC)c4)ccc3n2)CC1	MEKK2 WT-MEK5 139.0 | MEKK2wt confirm inactive | MEKK2mut confirm inactive | MEKK3 confirm inactive
CN(CC(=O)NCC(=O)Nc1ccc(F)c(F)c1F)C1CCS(=O)(=O)C1 (stereo not given)	none (no result: MEKK2 WT-MEK5, MEKK2mut PB1 HTS, MEKK3 PB1 HTS)
CC1=NN(c2ccc(C)cc2)C(=O)/C1=C/c1ccc(-c2cc([N+](=O)[O-])ccc2O)o1	none
O=[N+]([O-])c1ccc(O)c(C=Nc2ccc3oc(Cc4ccc(Cl)cc4)nc3c2)c1	MEKK2mut PB1 HTS 174, MEKK3 PB1 HTS 134 | MEKK2wt confirm inactive | MEKK2mut confirm inactive | MEKK3 confirm inactive
COC(=O)c1sc(-c2ccc(Cl)cc2)cc1NC(=O)c1ccccc1C(=O)O	MEKK3 PB1 HTS 66.0[inhibitor] | MEKK2wt confirm inactive | MEKK2mut confirm inactive | MEKK3 confirm inactive
CCN(CC(=O)NCc1ccc(Cl)cc1)C(=O)CCOc1ccc(C)cc1	none (no result: MEKK2 WT-MEK5, MEKK2mut PB1 HTS, MEKK3 PB1 HTS)
O=C(CCn1c(=O)[nH]c2ccsc2c1=O)N1CCN(c2cccc(Cl)c2)CC1	none
CC(=O)c1cccc(N(C(=O)Cn2nnc3ccccc32)C(C(=O)NCc2ccccc2)c2ccccn2)c1 (stereo not given)	MEKK3 PB1 HTS 130 | MEKK2wt confirm inactive | MEKK2mut confirm inactive | MEKK3 confirm inactive
CC(=O)c1ccc2c(c1)C1C=CCC1C(C(=O)O)N2 (stereo not given)	none
CCN(CC)CCC(c1cc(OC)c(OC)c(OC)c1)c1c(OC)cc(OC)c2c(C)cc(=O)oc12 (stereo not given)	none
CS(=O)(=O)N1CCN(c2ccccc2NC(=O)Cc2ccccc2)CC1	none
O=C(NS(=O)(=O)Nc1ccccn1)c1c[nH]c2ccccc12	none
Cc1ccc(C2=NN=C(NC(=O)CSc3nncn3C)SC2)cc1	none
c1csc(CNc2ccc3c(c2)OCCO3)c1	MEKK3 PB1 HTS 131.0 (no result: UBC13 inh, Apaf1 inhib) | MEKK2wt confirm inactive | MEKK2mut confirm inactive | MEKK3 confirm inactive
CCc1ccc(C(=O)c2cnc3ccc(OC)cc3c2N2CCN(CC)CC2)cc1	none
COC(=O)N/N=C/c1cc(Cl)c(OCc2ccc(F)cc2)c(OC)c1	MEKK3 PB1 HTS 128 | MEKK2wt confirm inactive | MEKK2mut confirm inactive | MEKK3 confirm inactive
O=C(NN=C1c2ccccc2-c2ccccc21)c1ccccc1Br	MEKK2 WT-MEK5 8.0[inhibitor], MEKK3 PB1 HTS 4.0[inhibitor] | MEKK2wt confirm inactive | MEKK2mut confirm inactive | MEKK3 confirm inactive
Cc1ccc(C)c(N2CCN(C(=O)c3cc(S(=O)(=O)N4CCCC4)cn3C)CC2)c1	MEKK2 WT-MEK5 0.0[inhibitor], MEKK3 PB1 HTS 2.0[inhibitor] | MEKK2wt confirm inactive | MEKK2mut confirm inactive | MEKK3 confirm inactive
CCOC(=O)c1sc(N)nc1C(C)(C)C	none
COC(=O)c1ccc(CSc2nnc(NC(C)C)s2)o1	MEKK3 PB1 HTS 71.0[inhibitor] | MEKK2wt confirm inactive | MEKK2mut confirm inactive | MEKK3 confirm inactive
COc1ccccc1/C=N/NC(=O)CNC(=O)c1ccc(S(=O)(=O)N2CCCC2)cc1	none
N#CC(C#N)=C1NC(N)=C(C#N)C(c2ccccc2)=C1C#N	UBC13 inh inconclusive
COc1ccc(-n2cc(-c3ccccc3)[nH]c2=S)cc1	MEKK3 PB1 HTS 130 | MEKK2wt confirm inactive | MEKK2mut confirm inactive | MEKK3 confirm inactive
Cc1ccc(S(=O)(=O)N2CCN(S(=O)(=O)N3CCCCC3)CC2)c(C)c1	MEKK2 WT-MEK5 -3.0[inhibitor], MEKK3 PB1 HTS 1.0[inhibitor] | MEKK2wt confirm inactive | MEKK2mut confirm inactive | MEKK3 confirm inactive
COC(=O)N/N=C/c1cc(Cl)c(OCc2ccccc2F)c(OC)c1	none
Cc1ccc(/C=N/NC(=S)NC2CCS(=O)(=O)C2)cc1 (stereo not given)	none (no result: MEKK2 WT-MEK5, MEKK2mut PB1 HTS, MEKK3 PB1 HTS)
Cc1ccc(C)c(NC(=O)c2ccc(S(=O)(=O)C(F)F)cc2)c1	MEKK3 PB1 HTS 132.0 | MEKK2wt confirm inactive | MEKK2mut confirm inactive | MEKK3 confirm inactive
COc1ccccc1C(=O)NC(=O)COC(=O)c1nc(Cl)ccc1Cl	none (no result: MEKK2 WT-MEK5, MEKK2mut PB1 HTS, MEKK3 PB1 HTS)
CC1=C(C)Cc2c(OC(=O)c3ccccc3)ccc(OC(=O)c3ccccc3)c2C1	MEKK3 PB1 HTS 42[inhibitor] | MEKK2wt confirm inactive | MEKK2mut confirm inactive | MEKK3 confirm inactive
COC(=O)c1ccc(CN(c2ccccn2)S(=O)(=O)c2ccccc2)cc1	MEKK3 PB1 HTS 132 (no result: UBC13 inh, Apaf1 inhib) | MEKK2wt confirm inactive | MEKK2mut confirm inactive | MEKK3 confirm inactive
O=C(NNS(=O)(=O)c1ccccc1F)c1sccc1-n1cccc1	none
Cc1ccc(-c2cc3nc(-c4ccc(Br)cc4)cc(N)n3n2)cc1	MEKK3 PB1 HTS 134.0 | MEKK2wt confirm inactive | MEKK2mut confirm inactive | MEKK3 confirm inactive
Cc1ccc(C(=O)Nc2ccc(Nc3ccccc3)cc2)c(Cl)c1	none
O=C(Nc1ccc2c(c1)CCC2)c1ccccc1F	MEKK3 PB1 HTS 135 | MEKK2wt confirm inactive | MEKK2mut confirm inactive | MEKK3 confirm inactive
CCN(CC)c1ccc2cc(-c3nnc(-c4ccccc4)o3)c(=O)oc2c1	MEKK2 WT-MEK5 60[inhibitor] | MEKK2wt confirm inactive | MEKK2mut confirm inactive | MEKK3 confirm inactive
C=CCc1ccccc1OCC(=O)O	MEKK3 PB1 HTS 45[inhibitor] | MEKK2wt confirm inactive | MEKK2mut confirm inactive | MEKK3 confirm inactive
COc1ccc(C)cc1Nc1n[n+](-c2ccccc2)c(-c2c(Cl)cccc2Cl)s1	none
O=C(CN1CCC(NC(=O)c2ccccc2Cl)CC1)NCc1ccco1	none
CN(C)c1ccc([C@@H]2[C@@H]([N+](=O)[O-])[C@H]3C=Cc4ccccc4N3[C@H]2C(=O)c2ccc(Cl)cc2)cc1	MEKK2 WT-MEK5 1.0[inhibitor] | MEKK2wt confirm inactive | MEKK2mut confirm inactive | MEKK3 confirm inactive
Cc1cccc2sc(N(CCCN(C)C)C(=O)c3nc4ccccc4s3)nc12	MEKK3 PB1 HTS 67[inhibitor] | MEKK2wt confirm inactive | MEKK2mut confirm inactive | MEKK3 confirm inactive
O=C(Cc1cc(=O)[nH][nH]1)N/N=C/c1c(F)cccc1Cl	none
O=C(NCC1CCCO1)C(c1cccnc1)N(C(=O)Cc1cccs1)c1ccccc1 (stereo not given)	MEKK2 WT-MEK5 -10[inhibitor], MEKK3 PB1 HTS -1.0[inhibitor] | MEKK2wt confirm inactive | MEKK2mut confirm inactive | MEKK3 confirm inactive
